# Assay outcomes deposited in PubChem BioAssay by The Scripps Research Institute Molecular Screening Center.
# Tn7 DDE FP = disrupts Tn7 cyclic peptide binding to fibrin D-Dimer-E complex; P02675; FP displacement of FITC-Tn7 peptide from fibrin DD(E); 0% = median of compound wells per plate; inhibition, % at 8.3 µM; hit rate 0.13% among 370,000; AID 720508;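 active = inhibition above the mean of compounds falling within the control limits plus 3 SD of them, cut at about 14% in these data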;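 also: 0% = plate median of compound wells and 100% = 10 µM Aha-Tn7 peptide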
#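 Assay system: human fibrin DD(E). Input: DD(E) 2 µM final. Medium: Tris buffer with calcium and detergent, pH 7.8. Compound dosing: single point at 8.3 µM. Timing: 10 min plus 3 h, room temperature. Technique: fluorescence polarization of the labelled Tn7 tracer. Read-out: percent inhibition. Replicates: singlicate testing.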
# HTRA1 inhibitor = blocks human HTRA1 serine peptidase; Q92743; recombinant HTRA1, FP-rhodamine activity-based probe, fluorescence polarization; inhibition, % at 5.96 µM; hit rate 0.5% among 340,000; AID 504803; in the data active = inhibition above about 36%;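 also: 0% = enzyme with DMSO and 100% = wells lacking enzyme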
# SIAE primary = inhibitors of human sialic acid acetylesterase SIAE | SIAE FP-Rh probe binding, fluorescence polarization | inhibition, % at 9.66 µM | hit rate 0.69% among 370,000 | AID 1053197;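 active = inhibition above a cutoff: mean of compounds within the control limits plus 3 SD of those, cut at about 17% in these data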;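 also: 0% = plate median of compound wells and 100% = probe without SIAE protein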
# TCR CD3 inh = inhibitors of human TCR-CD3 interaction. TAMRA-labeled TCR probe fluorescence, biochemical. inhibition, % at 9.4 µM. AID 651800. hit rate 0.37% among 360,000;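 also: recombinant mutant TCR 2C K166C tagged with TAMRA read by polarization; 0% = receptor in buffer alone and 100% = receptor with positive control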
# Tn6 DDE FP = disrupts Tn6 cyclic peptide binding to fibrin D-Dimer-E complex; hit rate 0.21% among 370,000; Fibrin DD(E) TRITC-Tn6 fluorescence polarization displacement; AID 720509; inhibition, % at 8.3 µM; P02675;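 active = inhibition above a per-campaign cutoff: mean of compounds within control limits plus 3 SD, cut at about 15% in these data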;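 also: 0% = median of all compound wells on the plate and 100% = blocking peptide control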
# mABHD4 FP = ABHD4 (mouse) inhibition, primary FP screen. Q8VD66. purified mABHD4, FP-Rh probe fluorescence polarization. inhibition, % at 8.92 µM. hit rate 0.54% among 370,000;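 active = inhibition exceeding the mean over every tested compound plus 3 SD, cut at about 30% in these data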;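 also: 0% = plate median of compound wells and 100% = S159A mutant with DMSO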
# Target sequence (Q8VD66 whole entry, looked up): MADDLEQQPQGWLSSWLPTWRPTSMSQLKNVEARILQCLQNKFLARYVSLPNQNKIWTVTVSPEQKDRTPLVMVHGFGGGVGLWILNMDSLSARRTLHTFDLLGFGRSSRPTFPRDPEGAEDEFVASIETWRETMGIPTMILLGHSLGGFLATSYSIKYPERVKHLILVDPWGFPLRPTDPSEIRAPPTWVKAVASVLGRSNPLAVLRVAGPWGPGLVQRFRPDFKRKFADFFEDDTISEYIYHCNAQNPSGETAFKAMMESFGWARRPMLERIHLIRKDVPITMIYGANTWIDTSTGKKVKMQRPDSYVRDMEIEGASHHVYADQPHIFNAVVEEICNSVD
#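 Assay system: mouse ABHD4 enzyme, wild type / Also added: fluorescent activity-based probe FP-Rh / Doses: single nominal dose of 8.92 µM, 0.89% DMSO final / Timing: 45 min compound pre-incubation plus 60 min probe step, 25 °C / Signal: FP readout, ex 525 nm / em 598 nm / Control set: S159A mutant/DMSO as 100%, compound-well median as 0%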
# BSA probe FL = counter-screen for TCR-CD3 interaction inhibitors: BSA probe; shares compounds with TCR CD3 inh; TAMRA-labeled BSA probe fluorescence counterscreen; inhibition, % at 9.4 µM; hit rate 10% among 1,200; AID 652035; in the data active = inhibition above about 23%;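 also: 0% = buffer low control and 100% = reference high control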
# TCR-CD3 inh conf = TCR-CD3 interaction inhibition, confirmation | shares compounds with TCR CD3 inh | TAMRA-labeled TCR probe fluorescence binding assay | inhibition, % at 9.4 µM | hit rate 48% among 1,200 | AID 652036
# * hit, by the source's call; nt = not tested or not shown. A selection: hits, their analogues and other compounds. The true share with any hit is near 1.8%. Rule as the data show it, unless noted: active = inhibition above about 19%; inactive = the rest.
SMILES,Tn7 DDE FP,HTRA1 inhibitor,SIAE primary,TCR CD3 inh,Tn6 DDE FP,mABHD4 FP,BSA probe FL,TCR-CD3 inh conf
Cc1ccc(Cl)cc1NS(=O)(=O)c1ccccc1,6,-6,-6,2,13,-3,nt,nt
CCOC(=O)c1c(C)[nH]c(C(=O)C(C)OC(=O)c2ccc(NC(=O)CC#N)cc2)c1C (stereo not drawn),-2,-60,-54,52*,1,-18,5,6
CCN(CC)Cc1c(O)c(Cl)cc2c3c(c(=O)oc12)CCCC3,-5,-1,-3,22*,-3,29,-4,-2
CC(=NNc1ccc2ccccc2n1)c1ccccn1,-4,nt,5,-1,9,3,nt,nt
CC(OC(=O)C1CCN(S(=O)(=O)c2ccc3c(c2)OCCO3)CC1)C(=O)NC1(C#N)CCCCC1 (stereo not drawn),-11,-2,5,4,8,8,nt,nt
COCOc1cccc(CN2CCC(C)(Oc3ccc(C(C)=O)cc3)C2)c1 (stereo not drawn),4,nt,2,3,-3,-5,nt,nt
C/C(=N\NC(=O)CCc1ccccc1)C1C(=O)c2ccccc2C1=O,5,13,3,19*,13,20,-6,5
COc1cc(OC)c2c(c1O)OC(c1ccccc1)CC2=O (stereo not drawn),0,25,4,39*,-1,7,-6,19*
CC1=NN(C(=O)CSCc2ccccc2)C(O)(c2ccc(Cl)cc2)C1 (stereo not drawn),-2,34,-2,20*,2,1,-6,7
CC(=O)Oc1ccc2occ(/C=N/c3cc(=O)[nH]c(=S)[nH]3)c(=O)c2c1,-2,-8,-3,19*,-2,12,-7,13
Cc1ccccc1C(=O)NNC(=S)NC(=O)c1cccnc1,0,11,0,26*,-2,-1,-3,20*
COc1cc2ccccc2cc1C(=O)O,4,-2,9,5,-11,5,nt,nt
O=C(CCNC(=O)N1CC(=O)Nc2ccccc21)NCc1cccc(C(F)(F)F)c1,7,-1,-1,1,0,-7,nt,nt
O=C(Cc1nnc(NC(=O)c2ccccc2)s1)N/N=C/c1ccco1,-10,4,1,19*,-4,-15,-6,4
O=C(Nc1ccc(Cl)cc1)N[C@@H]1CC[C@H](CCNS(=O)(=O)c2ccccc2F)O[C@@H]1CO,2,nt,-5,-8,1,-8,nt,nt
CCN(CC(=O)Nc1c(F)cccc1F)C(=O)/C=C/c1ccc2ccccc2n1,0,2,1,30*,10,-4,5,34*
CC(=O)Oc1cc2c(s1)CCN(C(C(=O)C1CC1)c1ccccc1F)C2 (stereo not drawn),2,nt,3,nt,-7,10,nt,nt
CC1(C(=O)NCc2cccc3ccccc23)CCN1C(=O)Cc1ccc(-c2ccccc2)cc1 (stereo not drawn),-1,nt,-14,-2,0,-22,nt,nt
COC(=O)[C@]12C[C@H](CC(=O)N3CCCC3)C(=O)N(CCC3=CCCCC3)C1=C[C@H](C1CCCC1)O[C@@H]2C,1,nt,2,nt,-9,-9,nt,nt
CC1CCN(S(=O)(=O)c2ccc(Cl)cc2)CC1,0,0,0,7,-2,-3,nt,nt
Cc1cccc(/C=N\NC(=O)c2ccc(Cl)cc2)c1O,-7,23,-16,34*,-4,9,-10,22*
Cc1ccc(C(C(=O)NC2CCCCC2)N(CC2CCCO2)C(=O)CNC(=O)c2cccs2)cc1 (stereo not drawn),-1,-2,1,-2,2,7,nt,nt
CC(=O)c1ccc(NC(=O)COC(=O)c2c3c(nc4ccccc24)/C(=C\c2cccs2)CCC3)cc1,-2,-87,-104,65*,-10,-42,22,40*
COc1cccc(C(=O)N/N=C(\C)c2ccc(NC(=O)Cc3ccccc3)cc2)c1OC,1,-5,3,-7,5,-3,nt,nt
CN(CCc1ccccn1)C(=O)[C@@H](Cc1ccccc1)NC(=O)[C@H]1O[C@@H](n2ccc(=O)[nH]c2=O)[C@H](O)[C@@H]1O,-2,nt,-1,4,1,2,nt,nt
COCCCN1C(=O)[C@H](CC(=O)NCc2cccs2)[C@]2(C(=O)OC)CCCCC=C12,9,nt,-3,nt,4,5,nt,nt
CCOC(=O)CS(=O)(=O)c1nc(-c2ccccc2)cc(C(F)(F)F)n1,5,-18,-5,22*,3,-4,1,0
